Test [1] is described as follows: Inhibition of Sprague-Dawley rat brain FTase by continuous fluorescence assay. The procedure, abridged:
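Enzyme source: cytosolic fraction (100 000g supernatant) of brains from male Sprague–Dawley rats aged 9–10 weeks, kept at -80 °C. Reaction: 50 mM Tris-HCl pH 7.5, 5 mM MgCl2, 10 μM ZnCl2, 5 mM DTT, 0.01% n-dodecyl-β-D-maltoside, 5.4 mg/mL cytosolic protein, 1.3 μM dansyl-CVIM, 25 μM FPP. Run at 25 °C, fluorescence (ex 340/em 505 nm) recorded 10 min. IC50 obtained by fitting ΔF/Δt versus inhibitor concentration.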

Test [2] can be described thus: Inhibition of Sprague-Dawley rat brain GGTI by continuous fluorescence assay. The procedure, abridged:
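GGT-I source: rat brain cytosol (male Sprague–Dawley, 100 000g supernatant). Buffer: 50 mM Tris-HCl pH 7.5, 5 mM MgCl2, 10 μM ZnCl2, 5 mM DTT, 0.01% dodecyl maltoside, 5.4 mg/mL protein, 4 μM dansyl-GCVLL, 10 μM GGPP. Incubated at 25 °C; fluorescence followed for 10 min at ex 340/em 505 nm. IC50 taken from sigmoid fit of rate against inhibitor concentration.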

Another test has as its system DLD-1. Put plainly: Growth inhibition of human DLD1 cells by MTT assay after 72 hrs. As to conditions: DLD-1, 72 h. Type of test: functional, cell-based. A digest of the protocol: (§1)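 Cells (H-Ras-transformed NIH3T3 fibroblasts; K-Ras-transformed DLD-1 colon adenocarcinoma; L-1210 leukaemia) grown in RPMI + 10% fetal calf serum. Seeded and allowed to grow 24 h, then exposed to a range of inhibitor concentrations for 72 h, 1% DMSO final. Growth read by colorimetric MTT assay; EC50 derived.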
(Tetrazolium assays rely on reduction of a dye to a coloured formazan, in cell work by metabolically active cells.)

For another test, the system named is L1210. Put plainly: Growth inhibition of mouse L1210 cells by MTT assay after 72 hrs. It is filed as functional, cell-based. As to conditions: L1210, 72 h. A digest of the protocol: as §1
A further test deals with NIH3T3. Put plainly: Growth inhibition of H-Ras transformed […] cells by MTT assay after 72 hrs. To be noted: Mus musculus, NIH3T3, 72 h. Type of test: functional, cell-based. A digest of the protocol: as §1

Molecules are shown by their SMILES. pEC50, pIC50: −log10 of the molar value.

Turning to `CSCC[C@@H](C(=O)O)N(C(=O)c1ccccc1)C1CCN(Cc2cncn2Cc2ccc(C#N)cc2)CC1`, the pIC50 – broadly, the negative decadic logarithm of the IC50, by convention in mol/L – is 8.00 in test [1] and less than 5.70 in test [2].

As for `CCC(C)[C@@H](C(=O)OC)N(C(=O)c1ccccc1)C1CCN(Cc2cncn2Cc2ccc(C#N)cc2)CC1` (stereo partly specified), the negative-log IC50 (pIC50) in test [1] is 7.49; in test [2], less than 5.70.

Consider `CC(C)C[C@H](NC(=O)c1ccc(NC(=O)[C@@H](N)CS)cc1-c1ccccc1)C(=O)O`, for which the pIC50 in test [1] was 7.25; in test [2], 7.91.

Molecule `COC(=O)[C@H](CCSC)N(C(=O)c1ccccc1)C1CCN(Cc2cncn2Cc2ccc(C(F)(F)F)cc2)CC1` showed a negative logarithm of the IC50 (pIC50) in test [1] of 7.36.

In turn, `COC(=O)[C@H](CCSC)N(C(=O)c1ccccc1)C1CCN(Cc2cncn2Cc2ccc(C)cc2)CC1` had a pIC50 in test [1] of 6.22.

On to `COC(=O)[C@H](CCSC)N(C(=O)c1ccccc1)C1CCN(C(=O)C(N)CS)CC1` (stereo partly specified), for which the negative-log EC50 (pEC50) (commonly the EC50 on a negative log10 scale, so that one unit is a factor of ten) in the test with DLD-1 is 4.74; in the test with L1210, less than 5.00. Moreover, the pIC50 is 7.64 in test [1] and less than 7.00 in test [2].

`COC(=O)[C@H](CCSC)N(C(=O)c1ccccc1)C1CCN(Cc2cncn2Cc2ccccc2)CC1` had a negative logarithm of the IC50 (pIC50) in test [1] of 6.40.

In test [1], `COC(=O)[C@H](CCSC)N(C(=O)c1ccccc1)C1CCN(Cc2cncn2Cc2ccc(OC)cc2)CC1` gave a pIC50 of 6.24.

As for `COC(=O)[C@H](CCSC)N(Cc1ccccc1)C1CCN(Cc2cncn2Cc2ccc(C#N)cc2)CC1`, the negative logarithm of the EC50 (pEC50) in the test on DLD-1 was 4.89; in the test with L1210 it was less than 5.30. Further, the negative-log IC50 (pIC50) in test [1] was 8.63; in test [2] it was less than 5.70.

`COC(=O)[C@H](Cc1ccccc1)N(C(=O)c1ccccc1)C1CCN(Cc2cncn2Cc2ccc(C#N)cc2)CC1`: the negative logarithm of the IC50 (pIC50) in test [1] was 7.66; in test [2] it was less than 5.70.

Take `N#Cc1ccc(Cn2cncc2CN2CCC(N(C(=O)c3ccccc3)[C@@H](Cc3ccccc3)C(=O)O)CC2)cc1`: the pIC50 in test [1] was 7.27; in test [2], less than 5.70.

Consider `COC(=O)[C@H](CCSC)N(C(=O)c1ccccc1)C1CCN(Cc2cncn2Cc2ccc(C#N)cc2)CC1`, for which the figures for the pEC50 in the test with DLD-1, with NIH3T3 and in the test on L1210 were 5.04, 5.88 and 7.70, respectively. The pIC50 is 8.34 in test [1] and less than 5.70 in test [2].

In the case of `CSCC[C@H](NC(=O)c1ccc(NC(=O)[C@@H](N)CS)cc1)C(=O)O`, the pIC50 in test [1] was 7.14; in test [2] it was less than 7.00.

In the case of `CSCC[C@H](NC(=O)[C@H](Cc1ccccc1)NC[C@@H](NC[C@@H](N)CS)C(C)C)C(=O)O`, the negative logarithm of the IC50 (pIC50) in test [1] is 7.47; in test [2], less than 5.30.

The values above are taken from ChEMBL document CHEMBL1149307, “Potent and selective farnesyl transferase inhibitors” (J Med Chem, 2004).
